ChEMBL document CHEMBL1129514 (J Med Chem, 1996)
Where “and” joins values, the source holds several entries; their conditions need not be identical. Equal values may be shown once.

Key:
[1] = molecular target: T1, 5-hydroxytryptamine receptor 1A (Rattus norvegicus, UniProt P19327); assay: Binding affinity towards 5-hydroxytryptamine 1A receptor in the rat brain (hippocampus) using [3H]8-OH-DPAT; type: tissue-based
T1 sequence (P19327 whole entry): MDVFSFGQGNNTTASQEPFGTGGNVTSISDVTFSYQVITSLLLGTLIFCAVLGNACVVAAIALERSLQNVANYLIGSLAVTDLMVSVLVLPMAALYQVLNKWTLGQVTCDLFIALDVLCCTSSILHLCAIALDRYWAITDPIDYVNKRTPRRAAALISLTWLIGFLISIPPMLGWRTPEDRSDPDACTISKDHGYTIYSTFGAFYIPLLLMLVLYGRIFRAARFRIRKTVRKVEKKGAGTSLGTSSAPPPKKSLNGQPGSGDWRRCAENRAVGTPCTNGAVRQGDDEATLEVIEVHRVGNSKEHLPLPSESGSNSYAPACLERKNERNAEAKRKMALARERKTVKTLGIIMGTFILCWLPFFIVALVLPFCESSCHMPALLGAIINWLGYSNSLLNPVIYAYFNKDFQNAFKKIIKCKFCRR
In short: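 Rat hippocampal membranes; competition binding against [3H]-8-OH-DPAT (190 Ci/mmol) using 10-14 drug concentrations, each run in triplicate. Ki derived from at least three independent competition experiments. Remaining conditions follow a previously published procedure.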

Rattus norvegicus [2] = assay: Compound was tested for the induction of lower lip retraction in rats at a dose of 1.25 mg/kg; type: functional
In short: (§1)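 Male Wistar rats (220-260 g), compound ip as fresh aqueous solution, 6-8 animals/dose, each used once. Rats caged individually; lower lip retraction scored at 15, 30 and 45 min post-injection: 0 incisors not visible, 0.5 partly, 1 completely visible. Mean ± SEM score; Dunnett's test vs vehicle.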

Rattus norvegicus [3] = assay: Compound was tested for the induction of lower lip retraction in rats at a dose of 2.5 mg/kg; type: functional; in short: as §1
Rattus norvegicus [4] = assay: Compound was tested for the induction of lower lip retraction in rats at a dose of 5 mg/kg; type: functional; in short: as §1
Rattus norvegicus [5] = assay: Compound was tested for the induction of behavioral syndrome(flat body posture) in rats at a dose of 10 mg/kg; type: functional
In short: (§2)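 Male Wistar rats (220-260 g), reserpine 1 mg/kg sc 18 h before test; compound as fresh aqueous solution ip, rats placed in cages 5 min beforehand. 45-s observation sessions began 3 min after injection, repeated every 3 min over five periods; forepaw treading and flat body posture scored 0 (absent) to 3 (intense). 6-8 rats/dose; mean ± SEM, Dunnett's test.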

Rattus norvegicus [6] = assay: Compound was tested for the induction of behavioral syndrome(flat body posture) in rats at a dose of 5 mg/kg; type: functional; in short: as §2
Rattus norvegicus [7] = assay: Compound was tested for the induction of behavioral syndrome (forepaw treading) in rats at a dose of 10 mg/kg; type: functional; in short: as §2
Rattus norvegicus [8] = assay: Compound was tested for the induction of behavioral syndrome (forepaw treading) in rats at a dose of 5 mg/kg; type: functional; in short: as §2
Rattus norvegicus [9] = assay: Effect on the 8-OH-DPAT-Induced Behavior(flat body posture) in Reserpine Pretreated Rats at a dose of 10 mg/kg; type: functional
In short: (§3)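 Reserpinized male Wistar rats (reserpine 1 mg/kg sc, 18 h prior); compound ip 15 min before 8-OH-DPAT 5 mg/kg ip, fresh aqueous solutions. Observations began 3 min after 8-OH-DPAT, repeated every 3 min for 15 min; flat body posture ranked 0-3. 6-8 rats/dose; mean ± SEM, Dunnett's test vs vehicle + 8-OH-DPAT.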

Rattus norvegicus [10] = assay: Effect on the 8-OH-DPAT-Induced Behavior(flat body posture) in Reserpine Pretreated Rats at a dose of 5 mg/kg; type: functional; in short: as §3

Compound | Ki [1] [nM] | LLR score (Rattus norvegicus [2]) | LLR score (Rattus norvegicus [3]) | LLR score (Rattus norvegicus [4]) | Behavioral score (Rattus norvegicus [5]) | Behavioral score (Rattus norvegicus [6]) | Behavioral score (Rattus norvegicus [7]) | Behavioral score (Rattus norvegicus [8]) | Behavioral score (Rattus norvegicus [9]) | Behavioral score (Rattus norvegicus [10])
O=C1CC2(CCCC2)CC(=O)N1CCN1CCc2ccccc2C1 | 1330 | – | – | – | – | – | – | – | – | –
O=C1CC2(CCCC2)CC(=O)N1CCCCN1CCN(c2ncccn2)CC1 [BUSPIRONE] | – | 1.6 | 2.3 | 2.4 | 6.4 | 6.8 | 0.6 | 0.2 | 9.5 and 3.7 | 14.3 and 5
c1ccc2c(c1)CCNC2 [1,2,3,4-TETRAHYDROISOQUINOLINE] | > 50000 | – | – | – | – | – | – | – | – | –

Further lines, with some results ahead:

Ki [1] [nM] | Compound | LLR score (Rattus norvegicus [2]) | LLR score (Rattus norvegicus [3]) | LLR score (Rattus norvegicus [4]) | Behavioral score (Rattus norvegicus [5]) | Behavioral score (Rattus norvegicus [6]) | Behavioral score (Rattus norvegicus [7]) | Behavioral score (Rattus norvegicus [8]) | Behavioral score (Rattus norvegicus [9]) | Behavioral score (Rattus norvegicus [10])
140 | O=C1c2ccccc2C(=O)N1CCCCN1CCc2ccccc2C1 | – | – | – | – | – | – | – | – | –
41300 | O=C1c2ccccc2C(=O)N1CCN1CCc2ccccc2C1 | – | – | – | – | – | – | – | – | –
5 | O=C1CC2(CCCC2)CC(=O)N1CCCCN1CCc2ccccc2C1 | 1.2 | 1.9 | 2.5 | 11 | 7.8 | 2.7 | 2 | 13.7 and 7.8 | 14.5 and 8.9
